Source: PubChem BioAssay (several laboratories)
Hits are enriched below; roughly 2.4% of the tested compounds scored in any of these assays.
CSN inh: CSN deneddylation inhibition. Q92905. Purified CSN, SCF-Nedd8-OG deneddylation, fluorescence polarization. inhibition, % at 12.5 µM. hit rate 0.38% among 360,000;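 active means pattern-corrected inhibition above about 35%, with an unprinted fluorescence ratio check between 0.5 and 1.5, limit read from the data, passing the limit was not always enough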
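Detection – fluorescence polarization · System – HEK293T-derived human Csn5 enzyme · Controls – substrate-only high control, full reaction low control · Timing – 90 min, room temperature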
TPT1 inhibitor: inhibitors of Candida albicans tRNA 2'-phosphotransferase TPT1; recombinant caTPT1, FP RNA substrate dephosphorylation; inhibition, % at 5 µM; hit rate 0.81% among 300,000;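 active means inhibition above the mean of all tested compounds plus 3 SD, set per screening campaign, cut at about 24% in these data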
Rpn11 inh: Rpn11 (human) deubiquitinase inhibition | O00487 | human 26S proteasome, Ub4-pepOG fluorescence polarization; 20S core pre-blocked with epoxomicin | inhibition, % at 20 µM | hit rate 0.59% among 360,000;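 active means inhibition at 20 µM, scaled to each plate's controls, above about 33%, limit read from the data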
HNF4A DNA FP: change in binding of human HNF4 alpha to DNA | hit rate 0.3% among 360,000 | HNF4a-FITC DNA binding, fluorescence polarization, 1 h | P41235 | activity change, % at 10 µM; in the data active means activity change above about 30%, passing the limit was not always enough
Rin1-Abl PPI inh: blocks binding of human Rin1 to Abl; hit rate 0.4% among 360,000; TR-FRET Rin1/Abl binding, biochemical; inhibition, % at 7.35 µM; P00519+Q13671; in the data active means inhibition above about 5%, passing the limit was not always enough
Neddylation inh: inhibitors of human cullin neddylation | hit rate 0.58% among 360,000 | TR-FRET cullin neddylation, biochemical | P61081+Q13564 | inhibition, % at 25 µM; in the data active means inhibition above about 36%
TPT1 inh confirm: TPT1 (C. albicans) inhibition, confirmation | shares compounds with TPT1 inhibitor | recombinant caTPT1, fluorescence polarization, RNase T1 coupled | inhibition, % at 5 µM | hit rate 74% among 2,400 | AID 2149;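 active means inhibition above the primary screen limit, the mean inhibition of all tested compounds plus 3 SD, cut at about 25% in these data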
RNase T1 inh: counter-screen for TPT1 inhibitors: inhibitors of Aspergillus oryzae RNase T1; AID 2153; RNase T1 cleavage, fluorescence polarization, 1536-well; hit rate 83% among 2,400; shares compounds with TPT1 inhibitor; inhibition, % at 5 µM;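 active means inhibition above the solvent-only control well mean plus 3 SD, limit set per screening run, cut at about 23% in these data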;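 further: inhibitors block cleavage so intact labeled substrate keeps polarization high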
A number is an active result; n = inactive; x = no result shown; + = active, no number.

SMILES	CSN inh	TPT1 inhibitor	Rpn11 inh	HNF4A DNA FP	Rin1-Abl PPI inh	Neddylation inh	TPT1 inh confirm	RNase T1 inh
O=[N+]([O-])c1ccc(Nc2ccccc2)c2nonc12	n	25	n	n	n	n	35	50
O=C(CCCCl)NC1=NN(c2ccccc2)C(=O)C1	n	35	n	n	n	n	n	n
Cc1[nH]c(C)c2c(=O)[nH]ncc12	n	n	n	n	n	n	x	x
CC(=O)c1sc(N/N=C\c2ccc(Br)cc2)nc1C	n	71.1	x	37.6	n	n	82.0	88.1
O=C(OCCN=C1NS(=O)(=O)c2ccccc21)c1ccccc1F	n	n	n	n	n	n	x	x
CCOC(=O)c1sc(N/N=C/c2ccc(N(C)C)cc2)nc1C	n	n	n	n	n	x	x	x
N#Cc1c(N)n(CCNC(=O)c2ccccc2)c2nc3ccccc3nc12	n	n	n	n	n	x	x	x
CCOC(=O)CN1C(=O)S/C(=C/c2ccc(N3CCCCC3)o2)C1=O	n	+	x	n	n	n	180	167
CC(NC(=O)CSc1ncccc1C(=O)O)C1CC2CCC1C2 (configuration not stated)	n	n	n	n	n	n	x	x
Cc1cc(N2CCCC2)ccc1NC(=O)COc1ccccc1	n	x	n	n	n	n	x	x
Cc1ccc2nc3sc(C(=O)N4CCCc5ccccc54)c(N)c3cc2c1	n	37.6	x	39.2	n	n	55.7	64.4
COc1ccc(C(=O)OCC(=O)NCC2CCCCC2)cc1F	n	x	n	n	n	n	x	x
O=C(CC[C@H]1O[C@@H](n2ccc(=O)[nH]c2=O)[C@H](O)[C@@H]1O)NCC(c1ccccc1)c1ccccc1	n	x	n	n	n	n	x	x
CC(=O)NCCC(=O)Nc1sc2c(c1-c1nc3ccccc3[nH]1)CCCC2	n	n	n	n	n	x	x	x
Cc1ccc(S(=O)(=O)NNc2nnc(C)c(=O)[nH]2)cc1	n	51.2	n	n	n	n	n	n
COc1ccc(-c2cc([C@H]3[C@@H]4C=CCC[C@@]4(C)C(=O)N3Cc3ccccc3)ccc2F)cc1OC	n	n	n	n	n	n	x	x
CNc1ccc(Br)cc(C(=O)/C=C/c2ccc(OC)cc2OC)c1=O	n	54	n	n	n	n	76	84
CCOc1cccc2c1OC(c1cc(OC)c(OC)c(OC)c1)N1N=C(c3ccc(C)o3)CC21 (configuration not stated)	n	114.5	x	n	n	n	n	n
COc1ccccc1N/C=C/c1onc(C)c1[N+](=O)[O-]	n	113	n	69	n	n	97	105
O=C(NCCN1CCC(n2c(=O)[nH]c3ccccc32)CC1)c1ccccc1C(F)(F)F	n	x	x	n	x	n	x	x
O=C(CCNC(=O)c1ccccc1Cl)Nc1cccc(S(=O)(=O)N2CCOCC2)c1	n	x	n	n	n	n	x	x
C=CCOC(=O)C1=C(C)OC(N)=C(C#N)C1c1ccoc1 (configuration not stated)	n	62	n	n	n	n	59	74
COc1ccc(Cc2c(-c3ccc(C)cc3)nc3c4ccccc4ccn23)c(C)c1	n	x	n	n	n	n	x	x
O=C(Nc1ccccc1-c1ccccc1)c1ccc(=O)[nH]n1	n	n	n	n	n	n	x	x
Cc1cc(C)c2cc3c(N)c(C(=O)N4CCc5ccccc5C4)sc3nc2c1	n	26.1	n	n	n	n	n	37.1
SMILES	CSN inh	TPT1 inhibitor	Rpn11 inh	HNF4A DNA FP	Rin1-Abl PPI inh	Neddylation inh	TPT1 inh confirm	RNase T1 inh
CC(C)(C)c1ccc(C(O)c2ncc(-c3ccccc3F)[nH]2)cc1 (configuration not stated)	n	x	n	n	n	n	x	x
O=C(Nc1cc(-c2ccccc2)nn1-c1ccccc1)c1ccccc1F	n	n	n	n	n	n	x	x
Cc1nc(N)ncc1CCC1OCCO1	n	x	n	n	n	n	x	x
O=C(N1CCC(n2nc(-c3ccccc3)oc2=O)CC1)C1(c2ccccc2)CC1	n	n	n	n	n	n	x	x
Cc1cccc(N2CCN(C(=O)c3ccc4c(c3)NC(=O)C(CSCc3ccc(F)cc3)N4)CC2C)c1 (configuration not stated)	x	122	x	x	x	x	62	74
Cc1ccc(-c2ccc(/C=N/n3cnnc3)o2)cc1Cl	n	62.1	n	n	n	n	n	n
CC(=O)N(C)C1=C(O)c2ccccc2C(=O)C1=O	n	n	n	n	n	n	x	x
COc1ccccc1COC(=O)C(NC(=O)c1ccc(C)cc1)C(C)C (configuration not stated)	n	x	n	n	n	n	x	x
Nc1c(C(=O)NCc2ccco2)c2nc3ccccc3nc2n1CCc1ccccc1F	n	n	n	n	n	x	x	x
CCOc1ccc(Nc2ccc(N)c(S(=O)(=O)O)c2)cc1	n	x	n	n	n	n	x	x
C=CCN1C(=O)/C(=C/c2ccc(O)c(OC)c2)S/C1=N/c1nccs1	83.4	67.9	x	95.2	n	n	74.3	77.0
CCCCCn1c2nc3ccccc3nc2c2c(=O)n(CC(C)C)cnc21	n	n	n	n	n	n	x	x
COC(=O)CN1C(=O)S/C(=C/c2ccc(N3CCCCC3)o2)C1=O	n	181	x	n	n	n	191	170
CC1(C)CNc2cc(N)ccc2S1	n	61.2	n	n	n	n	31.9	42.7
Cn1c(CO)cnc1S(=O)(=O)Cc1ccc(Cl)cc1	n	n	n	n	n	n	x	x
O=C(O)CCCCCN1C(=O)/C(=C\c2ccncc2)SC1=S	n	n	n	n	n	n	x	x
CC(C)c1ccc2[nH]c3c(c2c1)CCC/C3=N\NC(=O)c1ccncc1	n	n	n	n	n	n	x	x
C=CCn1c(=O)/c(=C\c2ccsc2)s/c1=C(/C#N)C(=O)NCCN1CCOCC1	n	n	n	n	n	n	x	x
N#C/C(=C\c1coc2ccc(O)cc2c1=O)C(=O)Nc1nc2ccccc2s1	n	28.4	x	n	n	n	92.8	89.5
